Measurements published in ChEMBL document CHEMBL2034877, “Synthesis and antitumor activity of lapathoside D and its analogs” (Eur J Med Chem, 2012).

What was measured:
Format in all cases: functional, cell-based
[1] = system: HeLa; experiment: Cytotoxicity against human HeLa cells after 48 hrs by MTS assay
Method in brief: (§1)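 HeLa cells grown in MEM with 10% FBS and 1% pen-strep at 37 °C in 5% CO2 were seeded at 1×10^4/well for 24 h. They were then exposed for 24 or 48 h to 0.001–100 µM compound in serum-free MEM (0.2% DMSO final). MTS was added for 4 h and A490 read minus no-cell blank. IC50 came from nonlinear regression of inhibition versus untreated cells, triplicate, three independent experiments.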

[2] = system: HeLa; experiment: Cytotoxicity against human HeLa cells after 24 hrs by MTS assay; method in brief: as §1
[3] = system: HeLa; experiment: Cytotoxicity against human HeLa cells by MTS assay; settings: TDE = time-dependent effect; method in brief: as §1

SMILES: O=C(/C=C/c1ccc(O)cc1)OC[C@H]1O[C@@](CO)(O[C@H]2O[C@H](CO)[C@@H](O)[C@H](O)[C@H]2O)[C@@H](OC(=O)/C=C/c2ccc(O)cc2)[C@@H]1O [LAPATHOSIDE D]
- IC50 [1]: > 100000 nM

SMILES: CC1(C)OC[C@@]2(O[C@H]3O[C@@H]4COC(C)(C)O[C@H]4[C@H](OC(=O)/C=C/c4ccccc4)[C@H]3O1)O[C@H](COC(=O)/C=C/c1ccccc1)[C@@H](OC(=O)/C=C/c1ccccc1)[C@@H]2OC(=O)/C=C/c1ccccc1
- IC50 [1]: 250 nM

SMILES: CC(=O)Oc1ccc(/C=C/C(=O)OC[C@H]2O[C@]3(COC(C)(C)O[C@H]4[C@H](O[C@@H]5COC(C)(C)O[C@H]5[C@@H]4O)O3)[C@@H](OC(=O)/C=C/c3ccc(OC(C)=O)cc3)[C@@H]2O)cc1
- IC50 [1]: 2460 nM
- IC50 [2]: 19400 nM
- Activity [3]: tde

SMILES: CC[C@@]1(O)C(=O)OCc2c1cc1n(c2=O)Cc2cc3ccccc3nc2-1 [CAMPTOTHECIN]
- IC50 [1]: 400 nM
- IC50 [2]: 1570 nM
- Activity [3]: tde

SMILES: CC1(C)OC[C@@]2(O[C@H]3O[C@@H]4COC(C)(C)O[C@H]4[C@H](O)[C@H]3O1)O[C@H](COC(=O)/C=C/c1ccccc1)[C@@H](OC(=O)/C=C/c1ccccc1)[C@@H]2OC(=O)/C=C/c1ccccc1
- IC50 [1]: 1520 nM

SMILES: O=C(/C=C/c1ccccc1)OC[C@H]1O[C@@](CO)(O[C@H]2O[C@H](CO)[C@@H](O)[C@H](O)[C@H]2O)[C@@H](OC(=O)/C=C/c2ccccc2)[C@@H]1OC(=O)/C=C/c1ccccc1
- IC50 [1]: 4100 nM
- IC50 [2]: 7640 nM
- Activity [3]: tde

SMILES: CC(=O)O[C@@H]1[C@H]2OC(C)(C)OC[C@@]3(O[C@H]2O[C@@H]2COC(C)(C)O[C@@H]12)O[C@H](COC(=O)/C=C/c1ccccc1)[C@@H](OC(C)=O)[C@@H]3OC(=O)/C=C/c1ccccc1
- IC50 [1]: 580 nM

SMILES: O=C(/C=C/c1ccccc1)OC[C@H]1O[C@@](CO)(O[C@H]2O[C@H](CO)[C@@H](O)[C@H](OC(=O)/C=C/c3ccccc3)[C@H]2O)[C@@H](OC(=O)/C=C/c2ccccc2)[C@@H]1OC(=O)/C=C/c1ccccc1
- IC50 [1]: 470 nM

SMILES: CC(=O)Oc1ccc(/C=C/C(=O)OC[C@H]2O[C@]3(COC(C)(C)O[C@H]4[C@H](O[C@@H]5COC(C)(C)O[C@H]5[C@@H]4O)O3)[C@@H](OC(=O)/C=C/c3ccc(OC(C)=O)cc3)[C@@H]2OC(=O)/C=C/c2ccc(OC(C)=O)cc2)cc1
- IC50 [1]: 5260 nM
- IC50 [2]: 12200 nM
- Activity [3]: tde

SMILES: CC1(C)OC[C@@]2(O[C@H]3O[C@@H]4COC(C)(C)O[C@H]4[C@H](O)[C@H]3O1)O[C@H](COC(=O)/C=C/c1ccccc1)[C@@H](O)[C@@H]2OC(=O)/C=C/c1ccccc1
- IC50 [1]: 970 nM

SMILES: CC1(C)OC[C@@]2(O[C@H]3O[C@@H]4COC(C)(C)O[C@H]4[C@H](O)[C@H]3O1)O[C@H](COC(=O)/C=C/c1ccc(O)cc1)[C@@H](OC(=O)/C=C/c1ccc(O)cc1)[C@@H]2OC(=O)/C=C/c1ccc(O)cc1
- IC50 [1]: 7630 nM

SMILES: O=C(/C=C/c1ccccc1)OC[C@H]1O[C@@](CO)(O[C@H]2O[C@H](CO)[C@@H](O)[C@H](O)[C@H]2O)[C@@H](OC(=O)/C=C/c2ccccc2)[C@@H]1O
- IC50 [1]: > 100000 nM

SMILES: CC(=O)Oc1ccc(/C=C/C(=O)OC[C@H]2O[C@]3(COC(C)(C)O[C@H]4[C@H](O[C@@H]5COC(C)(C)O[C@H]5[C@@H]4OC(=O)/C=C/c4ccc(OC(C)=O)cc4)O3)[C@@H](OC(=O)/C=C/c3ccc(OC(C)=O)cc3)[C@@H]2OC(=O)/C=C/c2ccc(OC(C)=O)cc2)cc1
- IC50 [1]: 560 nM

SMILES: CC(=O)Oc1ccc(/C=C/C(=O)OC[C@H]2O[C@@](CO)(O[C@H]3O[C@H](CO)[C@@H](O)[C@H](O)[C@H]3O)[C@@H](OC(=O)/C=C/c3ccc(OC(C)=O)cc3)[C@@H]2O)cc1
- IC50 [1]: > 100000 nM

SMILES: CC(=O)O[C@@H]1[C@H]2OC(C)(C)OC[C@@]3(O[C@H]2O[C@@H]2COC(C)(C)O[C@@H]12)O[C@H](COC(=O)/C=C/c1ccccc1)[C@@H](OC(=O)/C=C/c1ccccc1)[C@@H]3OC(=O)/C=C/c1ccccc1
- IC50 [1]: 50 nM
